In ChEMBL document CHEMBL3297707, “Dual protonophore-chitinase inhibitors dramatically affect O. volvulus molting” (J Med Chem, 2014):
Activity calls are given as the source filed them. No cut-off for these calls is given here.

How the values were obtained:
Chitinase [1] = biological target: T1, Chitinase (Onchocerca volvulus, UniProt Q25615); experiment: Inhibition of Onchocerca volvulus L3 larvae chitinase using 20 uM 4-methylumbelliferyl-N,N',N''-beta-chitotrioside as substrate after 10 mins by microplate reader analysis
T1 sequence (Q25615 whole entry): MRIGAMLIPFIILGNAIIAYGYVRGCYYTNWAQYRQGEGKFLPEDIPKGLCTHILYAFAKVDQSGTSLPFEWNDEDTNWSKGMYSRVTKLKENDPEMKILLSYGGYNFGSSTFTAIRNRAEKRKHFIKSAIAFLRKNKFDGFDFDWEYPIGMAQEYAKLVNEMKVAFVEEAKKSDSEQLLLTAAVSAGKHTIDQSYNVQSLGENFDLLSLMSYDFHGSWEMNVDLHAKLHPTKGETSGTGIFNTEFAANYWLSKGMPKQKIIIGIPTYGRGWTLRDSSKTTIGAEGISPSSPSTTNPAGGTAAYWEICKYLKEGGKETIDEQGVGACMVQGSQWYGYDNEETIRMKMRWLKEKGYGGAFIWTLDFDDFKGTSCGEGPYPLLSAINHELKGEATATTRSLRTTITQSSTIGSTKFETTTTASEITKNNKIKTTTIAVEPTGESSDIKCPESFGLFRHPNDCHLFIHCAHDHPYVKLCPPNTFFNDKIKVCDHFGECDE

HEK-293T [2] = experiment: Protonophoric activity in human HEK293T/17 cells assessed as mitochondrial membrane depolarization at 50 uM for 30 mins by TMRE dye based flow cytometry; assay type: functional, cell-based
Method in brief: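 Trypsinized HEK 293T/17 cells at 1–2 × 10^6/mL in 10% FBS DMEM, exposed to 50 μM compound or DMSO for 30 min at 37 °C. TMRE (~450 nM final) added for 30 min in the dark at 37 °C. Cells washed with 0.2% BSA/PBS; membrane polarization read by flow cytometry on 1–2 × 10^6 cells per sample.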

HEK-293T [3] = experiment: Protonophoric activity in human HEK293T/17 cells assessed as mitochondrial membrane depolarization at 50 uM for 30 mins by TMRE dye based fluorescence spectrometry; assay type: functional, cell-based
Method in brief: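 HEK 293T/17 cells suspended at 1–2 × 10^6/mL in 10% FBS DMEM, given 50 μM compound or DMSO for 30 min at 37 °C, then stained with TMRE (~450 nM final) for 30 min in the dark at 37 °C. After washes in 0.2% BSA/PBS, fluorescence read on a plate reader (ex 549, em 575 nm). Mean ± sd, n = 3.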

[4] = biological target: T2, Chitinase (Onchocerca volvulus) (UniProt Q25615); experiment: Inhibition of Onchocerca volvulus L3 larvae chitinase using 20 uM 4-methylumbelliferyl-N,N',N''-beta-chitotrioside as substrate at 10 uM after 10 mins by microplate reader analysis
T2 sequence (whole entry): T1 sequence (Q25615 whole entry)

Entamoeba histolytica = experiment: Inhibition of Entamoeba histolytica chitinase using 20 uM 4-methylumbelliferyl-N,N',N''-beta-chitotrioside as substrate at 10 uM after 10 mins by microplate reader analysis
Caenorhabditis elegans [5] = experiment: Drug accumulation in Caenorhabditis elegans at 10 uM after 6 hrs by LC-MS analysis; assay type: ADME, organism-based; details: in vivo
Method in brief: (§1)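 Synchronized worms grown to late L4 on E. coli OP50 at 25 °C for 40 h, washed and suspended in M9 (~5–10 worms/μL). Compound added at 10 μM (~2 nmol/mg worm) for 6 or 12 h at rt. Worms washed with 0.1% SDS, then water, and lyophilized. Extracted in cold MeOH/MeCN (1:1) with internal standard and quantified by LC-TOF MS against calibration in blank worms. Mean ± sd, n = 3, nmol/mg worm.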

Plasmodium falciparum = experiment: Inhibition of Plasmodium falciparum chitinase using 20 uM 4-methylumbelliferyl-N,N',N''-beta-chitotrioside as substrate at 10 uM after 10 mins by microplate reader analysis
Brugia malayi = experiment: Inhibition of Brugia malayi chitinase using 20 uM 4-methylumbelliferyl-N,N',N''-beta-chitotrioside as substrate at 10 uM after 10 mins by microplate reader analysis
Onchocerca volvulus [6] = experiment: Antiparasitic activity against Onchocerca volvulus assessed as inhibition of L3 to L4 larval molting at 1 uM for 24 hrs measured until 6 days by using inverted microscopic analysis in presence of PBMC and 1 uM protonophore CCCP; assay type: functional, organism-based
Method in brief: (§2)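 O. volvulus L3 larvae pre-incubated with compound for 24 h, then complete medium (20% heat-inactivated FCS) and normal PBMCs added; molting assessed on day 6. Combination lines use a 1:1 mix with CCCP, each at the stated concentration. Percent molting taken over 10 wells, on average 5–10 larvae per well.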

Onchocerca volvulus [7] = experiment: Antiparasitic activity against Onchocerca volvulus assessed as inhibition of L3 to L4 larval molting at 10 uM for 24 hrs measured until 6 days by using inverted microscopic analysis in presence of PBMC; assay type: functional, organism-based; method in brief: as §2
Onchocerca volvulus [8] = experiment: Antiparasitic activity against Onchocerca volvulus assessed as inhibition of L3 to L4 larval molting at 1 uM for 24 hrs measured until 6 days by using inverted microscopic analysis in presence of PBMC; assay type: functional; method in brief: as §2
Onchocerca volvulus [9] = experiment: Antiparasitic activity against Onchocerca volvulus assessed as inhibition of L3 to L4 larval molting at 2.5 uM for 24 hrs measured until 6 days by using inverted microscopic analysis in presence of PBMC and 2.5 uM protonophore CCCP; assay type: functional, organism-based; method in brief: as §2
Onchocerca volvulus [10] = experiment: Antiparasitic activity against Onchocerca volvulus assessed as inhibition of L3 to L4 larval molting at 100 uM for 24 hrs measured until 6 days by using inverted microscopic analysis in presence of PBMC; assay type: functional, organism-based; method in brief: as §2
Onchocerca volvulus [11] = experiment: Antiparasitic activity against Onchocerca volvulus assessed as inhibition of L3 to L4 larval molting at 0.5 uM for 24 hrs measured until 6 days by using inverted microscopic analysis in presence of PBMC and 0.5 uM protonophore CCCP; assay type: functional, organism-based; method in brief: as §2
HEK-293T [12] = experiment: Cytotoxicity against human HEK293T/17 cells assessed as cell viability at 1 to 10 uM for 24 hrs by MTS assay; assay type: cell-based
Method in brief: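 HEK 293T/17 cells (2 × 10^4) plated and held 24 h at 37 °C, then treated at 1 and 10 μM final. MTS viability read at 0.5 and 24 h post-incubation.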

Caenorhabditis elegans [13] = experiment: Drug accumulation in Caenorhabditis elegans at 10 uM after 12 hrs by LC-MS analysis; assay type: ADME, organism-based; details: in vivo; method in brief: as §1
Chitinase [14] = biological target: T1, Chitinase; experiment: Competitive inhibition of Onchocerca volvulus L3 larvae chitinase using 20 uM 4-methylumbelliferyl-N,N',N''-beta-chitotrioside as substrate after 10 mins by microplate reader analysis
Caenorhabditis elegans [15] = experiment: Drug metabolism in Caenorhabditis elegans assessed as glycosylated metabolite formation after 12 hrs by LC/MS analysis; assay type: ADME, organism-based; details: in vivo
Caenorhabditis elegans [16] = experiment: Drug metabolism in Caenorhabditis elegans assessed as 5-iodo closantel formation after 12 hrs by LC/MS analysis; assay type: ADME, organism-based; details: in vivo
Caenorhabditis elegans [17] = experiment: Drug metabolism in Caenorhabditis elegans assessed as sulfated metabolite formation after 12 hrs by LC/MS analysis; assay type: ADME, organism-based; details: in vivo
Caenorhabditis elegans [18] = experiment: Drug metabolism in Caenorhabditis elegans assessed as glucordinated metabolite formation after 12 hrs by LC/MS analysis; assay type: ADME, organism-based; details: in vivo
Caenorhabditis elegans [19] = experiment: Toxicity in Caenorhabditis elegans; assay type: organism-based; details: in vivo
Caenorhabditis elegans [20] = experiment: Drug metabolism in Caenorhabditis elegans assessed as 3-iodo closantel formation after 12 hrs by LC/MS analysis; assay type: ADME, organism-based; details: in vivo

| Structure (SMILES) | IC50 (Chitinase [1]) [nM] | Activity (HEK-293T [2]) | Activity (HEK-293T [3]) | Drug uptake (Caenorhabditis elegans [5]) | inhibition (Onchocerca volvulus [7]) | also measured |
| --- | --- | --- | --- | --- | --- | --- |
| COc1c(I)cc(I)cc1C(=O)Nc1ccc(Oc2ccccc2)cc1 | 1280 | inactive | inactive | – | – | – |
| O=C(Nc1ccc(-c2ccccc2)cc1)c1cc(I)cc(I)c1O | 470 | – | – | Active | – | inhibition [4]: Active; inhibition (Entamoeba histolytica): inactive; inhibition (Plasmodium falciparum): inactive; inhibition (Brugia malayi): inactive |
| Cc1ccc(Oc2ccc(NC(=O)c3cc(I)cc(I)c3O)cc2)cc1 | 1110 | – | – | – | – | – |
| O=C(Nc1ccc(Oc2ccccc2Cl)cc1)c1cc(I)cc(I)c1O | 1200 | – | – | – | – | – |
| O=C(Nc1ccc(Oc2ccc(F)cc2)cc1)c1cc(I)cc(I)c1O | 1570 | – | – | – | – | – |
| COc1c(I)cc(I)cc1C(=O)Nc1ccc(Oc2ccc(Cl)cc2)cc1 | 600 | inactive | inactive | Active | Active | inhibition (Onchocerca volvulus [6]): inactive; inhibition [4]: Active; inhibition (Entamoeba histolytica): inactive; inhibition (Onchocerca volvulus [8]): inactive; inhibition (Onchocerca volvulus [9]): Active; inhibition (Onchocerca volvulus [10]): Active; inhibition (Plasmodium falciparum): inactive; inhibition (Onchocerca volvulus [11]): inactive; inhibition (Brugia malayi): inactive |
| Cc1ccc(-c2ccc(NC(=O)c3cc(I)cc(I)c3O)cc2)cc1 | 990 | – | – | – | – | – |
| COc1c(I)cc(I)cc1C(=O)O | – | – | – | – | inactive | – |
| N#CC(C#N)=NNc1cccc(Cl)c1 [CARBONYL CYANIDE M-CHLOROPHENYLHYDRAZONE] | – | – | – | Active | Active | – |
| O=C(Nc1ccc(Oc2cccc(Cl)c2)cc1)c1cc(I)cc(I)c1O | 1740 | – | – | – | – | – |
| O=C(Nc1ccc2ccccc2c1)c1cc(I)cc(I)c1 | 1290 | inactive | inactive | – | – | – |
| O=C(Nc1ccc(Oc2ccccc2)cc1)c1cc(I)cc(I)c1O | 1980 | Active | Active | – | – | – |
| COc1c(I)cc(I)cc1C(=O)N(C)c1ccc(Oc2ccccc2)cc1 | 3710 | inactive | inactive | – | – | – |
| O=C(Nc1ccc2ccccc2c1)c1cc(I)cc(I)c1O | 940 | Active | Active | Active | Active | Activity (HEK-293T [12]): Non-toxic; inhibition at 1 µM (Onchocerca volvulus [8]): 84%; Drug uptake (Caenorhabditis elegans [13]): 1.13 nmol/mg |
| COc1c(I)cc(I)cc1C(=O)Nc1ccc2ccccc2c1 | 890 | inactive | inactive | Active | Active | inhibition (Onchocerca volvulus [8]): inactive; Drug uptake (Caenorhabditis elegans [13]): 1.28 nmol/mg |
| O=C(Nc1ccc(Oc2ccc(Cl)cc2)cc1)c1cc(I)cc(I)c1O | 700 | Active | Active | Active | Active | inhibition [4]: Active; Activity (HEK-293T [12]): Non-toxic; inhibition (Entamoeba histolytica): inactive; inhibition at 1 µM (Onchocerca volvulus [8]): 84%; inhibition (Brugia malayi): inactive |
| O=C(Nc1ccc(Oc2ccc(Cl)cc2)c(Cl)c1)c1cc(I)cc(I)c1O [RAFOXANIDE] | 340 | Active | Active | 1.55 nmol/mg | Active | inhibition [4]: Active; Activity (HEK-293T [12]): Non-toxic; inhibition (Entamoeba histolytica): inactive; inhibition at 1 µM (Onchocerca volvulus [8]): 84%; Ki (Chitinase [14]): 130 nM; Drug uptake (Caenorhabditis elegans [13]): 1.73 nmol/mg; inhibition (Brugia malayi): inactive |
| Cc1cc(C(C#N)c2ccc(Cl)cc2)c(Cl)cc1NC(=O)c1cc(I)cc(I)c1O (stereo not given) [CLOSANTEL] | – | Active | Active | Active | – | Drug metabolism (Caenorhabditis elegans [15]): metabolite_notdetected; Drug metabolism (Caenorhabditis elegans [16]): metabolite_detected; Drug metabolism (Caenorhabditis elegans [17]): metabolite_notdetected; Drug metabolism (Caenorhabditis elegans [18]): metabolite_notdetected; Activity (Caenorhabditis elegans [19]): Non-toxic; Drug metabolism (Caenorhabditis elegans [20]): metabolite_detected |
| O=C(Nc1ccc(Oc2ccc(Cl)cc2)cc1)c1cc(I)cc(I)c1 | 870 | inactive | inactive | Active | – | – |
| O=C(Nc1ccc(-c2ccc(Cl)cc2)cc1)c1cc(I)cc(I)c1O | 370 | – | – | Active | – | inhibition [4]: Active; inhibition (Entamoeba histolytica): inactive; inhibition (Plasmodium falciparum): inactive; inhibition (Brugia malayi): inactive |
| CN(C(=O)c1cc(I)cc(I)c1O)c1ccc(Oc2ccccc2)cc1 | 1810 | – | – | – | – | – |
| O=C(Nc1ccc(Oc2ccccc2)cc1)c1cc(I)cc(I)c1 | 1060 | inactive | inactive | – | – | – |
